Here are results for 18 molecules from ChEMBL document CHEMBL3994590, “In vitro activity and mode of action of distamycin analogues against African trypanosomes” (Eur J Med Chem, 2017).

Calls of active or inactive are those of the source. The rule behind the calls is not given here.

Data set [1] deals with Trypanosoma brucei brucei. Briefly: Antitrypanosomal activity against Trypanosoma brucei brucei 427 bloodstream forms infected CHO-K1 cells expressing redox biosensor hGrx-roGFP2 assessed as induction of hGrx-roGFP2 oxidation at 1 mM after 1 hr by flow cytometric method. The data set is classed as functional. The procedure, abridged: (§1)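 Parasites induced with oxytetracycline for 24 h, then moved to 1x10^6/200 µL without inducer. Treated in triplicate for 1 h at 37 °C with 78–310 nM test compound, 1 mM menadione, 15 µM nifurtimox, 1 mM DTT or 1% DMSO. Half then given 1 mM DTT for 30 min more. PI at 2 µg/mL added; biosensor read at 488/530 nm in PI-negative cells only, as % reduction relative to DMSO.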
In general terms: Flow cytometry measures light scatter and fluorescence of single cells or particles in a stream.

The subject of data set [2] is Trypanosoma cruzi. Nature of the data set: Inhibition of Trypanosoma cruzi recombinant trypanothione synthetase using GSH/spermididine as substrate assessed as residual activity by measuring phosphate release from ATP at 30 uM after 15 mins by Biomol Green reagent based assay relative to control.
Data set [3] relates to Trypanosoma brucei brucei. Briefly: Antitrypanosomal activity against Trypanosoma brucei brucei 427 bloodstream forms at 5 uM after 24 hrs by propidium iodide dye based flow cytometry. The data set is classed as functional. To be noted: for inhibition of growth at 5 µM: Trypanosoma brucei, 427, 24 h, read-out: GI. The procedure, abridged: (§2)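 Bloodstream T. b. brucei 427 grown in HMI-9 with 10% FBS, penicillin/streptomycin, 37 °C, 5% CO2. Exponential-phase cells seeded at 5x10^5/mL; compounds added from DMSO stocks, 1% v/v DMSO final. […] Exposure 24 h, then diluted into PBS/1% glucose with 2 µg/mL PI and counted by flow cytometry. Viability given as % of DMSO-treated cell count.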

In data set [4] the test system is Leishmania infantum. Nature of the data set: Inhibition of Leishmania infantum recombinant trypanothione synthetase using GSH/spermididine as substrate assessed as residual activity by measuring phosphate release from ATP at 30 uM after 15 mins by Biomol Green reagent based assay relative to control.
The test system of data set [5] is Trypanosoma brucei brucei. Briefly: Inhibition of Trypanosoma brucei brucei recombinant trypanothione synthetase using GSH/spermididine as substrate assessed as residual activity by measuring phosphate release from ATP at 30 uM after 15 mins by Biomol Green reagent based assay relative to control.
Data set [6] relates to Trypanosoma brucei brucei. Nature of the data set: Antitrypanosomal activity against Trypanosoma brucei brucei 427 bloodstream forms after 24 hrs by propidium iodide dye based flow cytometry. The following applies: Trypanosoma brucei, 427, 24 h. The data set is classed as functional. Put shortly:
as §2

Data set [7] can be described thus: Selectivity index, ratio of EC50 for murine macrophage J774 cells to EC50 for Trypanosoma brucei brucei 427 bloodstream forms. The data set is classed as toxicity. To be noted: mouse; read-out: Ratio EC50.
The subject of data set [8] is Trypanosoma brucei brucei. Briefly: Antitrypanosomal activity against Trypanosoma brucei brucei 427 bloodstream forms infected CHO-K1 cells expressing redox biosensor hGrx-roGFP2 assessed as induction of hGrx-roGFP2 oxidation at 1 mM preincubated for 1 hr followed by DTT addition measured after 30 mins by flow cytometric method. The data set is classed as functional. Put shortly: as §1

The subject of data set [9] is Trypanosoma brucei brucei. Briefly: Antitrypanosomal activity against Trypanosoma brucei brucei 427 bloodstream forms infected CHO-K1 cells expressing redox biosensor rxYFP assessed as induction of rxYFP oxidation at 1 mM after 1 hr by propidium iodide based flow cytometry relative to control. The data set is classed as functional. The procedure, abridged:
(§3)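 CHO-K1 cells expressing rxYFP in DMEM with 10% FCS, given 400 µg/mL zeocin 48 h before the assay. Trypsinized cells seeded at 8x10^5/mL and treated in triplicate for 1 h at 37 °C with 1, 5 or 10 µM test compound, 1 mM menadione, H2O2 or DTT, or 1% DMSO. Some wells then given 1 mM DTT for 30 min. PI-negative cells analysed by flow cytometry (488/530 nm), as % reduction relative to DMSO.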

For data set [10], the system named is Trypanosoma brucei brucei. Nature of the data set: Antitrypanosomal activity against Trypanosoma brucei brucei 427 bloodstream forms infected CHO-K1 cells expressing redox biosensor rxYFP assessed as induction of rxYFP oxidation at 1 mM preincubated for 1 hr followed by DTT addition measured after 30 mins by propidium iodide based flow cytometry relative to control. The data set is classed as functional. Put shortly:
as §3

The test system of data set [11] is Trypanosoma brucei brucei. Briefly: Antitrypanosomal activity against Trypanosoma brucei brucei 427 bloodstream forms at 30 uM after 24 hrs by propidium iodide dye based flow cytometry. The data set is classed as functional. Put shortly: as §2

On to `O[C@H](CS)[C@H](O)CS`, for which, in data set [1], the result was inactive.
With `CCOC(=O)c1csc(NC(=O)c2csc(N)n2)n1`, the Activity in [2] worked out at 97.5%; in [4] it was 89.5%; in [5] it was 111%. Further, in [3], the inhibition of growth at 5 µM is 25.6%.
Consider `CC(C)(C)OC(=O)Nc1nc(C(=O)Nc2nc(C(=O)O)cs2)cs1`, for which the Activity was found to be 105% in data set [2], 89.9% in [4] and 100% in [5]. Moreover, in [3], the inhibition of growth at 5 µM was found to be 10.8%.
For orientation: EC50 means the concentration that produces a half-maximal response. A low value points to an effect from little substance. For `CCOC(=O)c1csc(NC(=O)c2csc(NC(=O)c3csc(C)n3)n2)n1`, the Activity in data set [2] turned out to be 102%; in [4] it was 110%; in data set [5], 112%. This molecule also returned an EC50 in data set [6] of 5 µM. Besides, the selectivity ratio in data set [7] is 10.5.
`CCOC(=O)c1csc(NC(=O)c2csc(NC(C)=O)n2)n1`: the Activity was 98.1% in data set [2], 82.8% in data set [4] and 102% in [5]. In [6], the EC50 is 9.6 µM. Moreover, in data set [7], the selectivity ratio amounted to 7.4.
On to `CC(C)(C)OC(=O)Nc1nc(C(=O)Nc2nc(C(=O)Nc3nc(C(=O)O)cs3)cs2)cs1`, for which the results for the Activity in data set [2], in data set [4] and in data set [5] were 112%, 116% and 112%, respectively. Further, the inhibition of growth at 5 µM in data set [3] is 22.7%.
Consider `CC1=CC(=O)c2ccccc2C1=O` [MENADIONE], for which the outcome in [8] and in [10] was inactive. For the same molecule, the Activity in data set [9] worked out at 70%; in data set [1], 21%.
In data set [6], `CC1CS(=O)(=O)CCN1/N=C/c1ccc([N+](=O)[O-])o1` (stereo unspecified) [NIFURTIMOX] displayed an EC50 of 15 µM. The selectivity ratio in data set [7] was determined as 10.
Consider `CCOC(=O)c1csc(NC(=O)c2csc(NC(=O)OC(C)(C)C)n2)n1`, for which the Activity is 96.4% in data set [2], 102% in data set [4] and 111% in data set [5]. This molecule also yielded an EC50 in [6] of 13.7 µM. In addition, in [7], the selectivity ratio turned out to be 3.5.
With `CCOC(=O)c1csc(NC(=O)c2csc(C)n2)n1`, the figures for the Activity in [2], in [4] and in data set [5] were 99.7%, 98.5% and 95.2%, respectively. The “growth inhibition (GI)” value in data set [3] was “inactive”.
Regarding `Cc1nc(C(=O)Nc2nc(C(=O)O)cs2)cs1`, the Activity in [2] was found to be 104%; in data set [4], 102%; in [5], 96.6%. In [3], the inhibition of growth at 5 µM stood at 8.1%.
As to `CC(=O)Nc1nc(C(=O)Nc2nc(C(=O)Nc3nc(C(=O)O)cs3)cs2)cs1`, the values for the Activity in data set [2], in data set [4] and in data set [5] were 102%, 83.6% and 103%, respectively. The “growth inhibition (GI)” value in [3] is “inactive”. Further, the result in [11] was inactive.
Turning to `OO` [HYDROGEN PEROXIDE], the Activity in data set [9] was 25%. The result in data set [10] was inactive.
With `CNCCNC(=O)CN1C(=O)Cc2c([nH]c3ccc(Br)cc23)-c2ccc(Cl)cc21`, the Activity in data set [4] was 57.1%; in data set [5], 49.4%.
`O=c1[nH]c2cc3no[n+]([O-])c3cc2[nH]1`: the Activity in [2] was determined as 64.9%.
For the molecule `CCOC(=O)c1csc(NC(=O)c2csc(NC(=O)c3csc(NC(C)=O)n3)n2)n1`, the Activity in data set [2] turned out to be 96.3%; in [4], 105%; in data set [5] it was 93.7%. For the same molecule, in data set [6], the EC50 came to 5.4 µM. Besides, the selectivity ratio in data set [7] is 29.1.
For `CCOC(=O)c1csc(NC(=O)c2csc(NC(=O)c3csc(N)n3)n2)n1`, the Activity in data set [2] worked out at 96.2%; in data set [4] it was 99.8%; in data set [5], 100%. The same molecule came in with an EC50 in data set [6] of 5.5 µM. The selectivity ratio in [7] was found to be 19.6.
Consider `CC(=O)Nc1nc(C(=O)Nc2nc(C(=O)O)cs2)cs1`, for which the figures for the Activity in data set [2], in [4] and in data set [5] were 99%, 102% and 108%, respectively. Besides, in [3], the inhibition of growth at 5 µM was 20%.
